Compound activity: PubChem BioAssay, several laboratories
Shown are actives, neighbours in structure and some others; about 4.9% of the full set was active somewhere.
STAT3 blocker: inhibitors of IL-6 induced STAT3 signaling; U3A cells, IL-6 STAT3-luciferase reporter, luminescence; host cell line lacks STAT1; inhibition, % at 5.5 µM; AID 862; 190,000 compounds, 0.89% hits;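 active = inhibition above the mean inhibition across all screened compounds plus 3 SD, cut at about 44% in these data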;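 also: 0% = DMSO only wells and 100% = 100 µM nifuroxazide control wells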
NF-kB expr up: raises NF-kB expression in human neuronal cells | NF-kB reporter expression; stronger effect = higher value | fold change at 12.5 µM | 190,000 compounds, 1.6% hits | AID 1239; in the data active = fold change above about 3.3
STAT3 act: activators of IL-6 induced STAT3 signaling; activation (% of control), % at 5.6 µM; 190,000 compounds, 0.91% hits; U3A cells, IL-6 STAT3-luciferase reporter, luminescence; 100% = signal with IL-6 EC80 alone;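 active = activation above the screen-wide mean of compound activation plus 3 SD, cut at about 130% in these data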;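 also: 0% = background luminescence of wells with medium and substrate only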
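Material: STAT1-lacking human U3A cells, STAT3 luciferase reporter | Benchmarks: IL-6-only wells as 100% reference | Probe or stimulus: IL-6 (33 ng/mL) | Timing: Compound 1 h, then IL-6 6 h at 37 °C | Detection: Luminescence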
APP 5'UTR act: activates APP 5'UTR luciferase reporter; SH-SY5Y APP 5'UTR luciferase reporter, luminescence; zero percent = DMSO vehicle wells; activation, % at 2 µM; 190,000 compounds, 1% hits;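 active = activation above a set limit, based on mean plus 3 SD of controls, cut at about 140% in these data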
STAT1 act: increases IFN-gamma driven STAT1 reporter signal | NIH 3T3 STAT1-luciferase reporter, luminescence; 100% = IFN-gamma alone, no compound | activation (% of control), % at 5.5 µM | 200,000 compounds, 2.6% hits;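 active = activation above the screen-wide mean activation plus 3 SD, cut at about 130% in these data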;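 also: raw ratio to IFN-gamma control signal so 100% means no change and 0% no light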
STAT1 inh: inhibitors of IFN-gamma induced STAT1 signaling | 200,000 compounds, 0.35% hits | NIH 3T3 STAT1-luciferase reporter, luminescence | inhibition, % at 5.5 µM;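 active = inhibition above a set limit, the mean inhibition across all tested compounds plus 3 SD, cut at about 34% in these data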;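 also: 0% = IFN-gamma with DMSO and 100% = IFN-gamma with 300 µM nifuroxazide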
Starred values were filed as active, the others as inactive; · = not tested or not shown.

SMILES | STAT3 blocker | NF-kB expr up | STAT3 act | APP 5'UTR act | STAT1 act | STAT1 inh
CCC(=O)Nc1sc(C(=O)Nc2ccccc2F)c(C)c1C(=O)OC | 17 | 1.1 | 89 | 66 | 131* | -36
COc1ccccc1C1=NNC(=Nc2cccc(S(=O)(=O)N(C)C)c2)SC1 | 11 | 0.94 | 93 | -11 | 99 | 0
Cc1ccc(-n2ncc3c2ncn2c(C)nnc32)cc1C | 10 | 3.4* | 92 | 25 | 136* | -39
Cc1ccc(C)c(Cn2c(C)nc3c(sc(=S)n3-c3ccccc3)c2=O)c1 | 2 | 1 | 110 | 6 | 102 | -3
N#C/C(=N\Nc1ccc(F)cc1)C(=N)N1CCCCCC1 | 20 | 7.7* | 85 | 185* | 150* | -55
COc1ccc(C2=NN(S(C)(=O)=O)C(c3cccs3)C2)cc1 (stereo not drawn) | -14 | 3.9* | 119 | 110 | 143* | -48
Clc1ccc(C[n+]2cc(-c3ccccc3)n3c2CCC3)cc1Cl | 32 | 0.73 | 75 | -14 | 86 | 16
Cc1ccc(S(=O)(=O)/N=C2/C=C(C3C(=O)CC(C)(C)CC3=O)C(=O)c3ccccc32)cc1 | 17 | 1.6 | 91 | 126 | 94 | 6
O=C(NCCc1ccccc1)Nc1ccc(Cl)cc1 | -8 | 2.8 | 107 | · | 147* | -53
Cc1cccnc1CN1CCN(C(=O)c2cc(COc3ccc4ncccc4c3)on2)CC1 | 46* | 0.65 | 63 | -10 | 67 | 36*
Cn1nnc(-c2ccc(OCc3ccccc3F)cc2)n1 | 28 | 7.8* | 80 | 138* | 122 | -24
O=C(Nc1cccc(S(=O)(=O)N2CCCCCC2)c1)c1ccc2ccccc2n1 | -14 | 1.1 | 108 | 20 | 100 | -1
COC(=O)c1ccc(/C=N/OCC(=O)NC2CCCC(C)C2C)cc1 (stereo not drawn) | -4 | 0.75 | 106 | 5 | 102 | -3
O=C1C2C3C=CC(CC3)C2C(=O)N1/N=C/c1c[nH]c2ccccc12 (stereo not drawn) | 2 | 1.8 | 100 | 33 | 137* | -40
CCOC(=O)c1nc(C)n(-c2cc(OC)c(Cl)cc2Cl)n1 | 4 | 1.5 | 104 | -3 | 91 | 10
O=C(Nc1nc2ccccc2[nH]1)c1ccccc1F | 101* | 0.37 | 13 | -1 | 30 | 78*
CC(CNC(=O)C(C)(C)C)NC(=O)C(C)(C)C (stereo not drawn) | 3 | 1.2 | 99 | -6 | 103 | -3
COc1ccc(N=CC2=C(O)CC(C)(C)CC2=O)cc1 | 8 | 1.1 | 95 | 9 | 133* | -36
Cc1c(/C=C/C(=O)c2cccs2)cnn1C | 6 | 2.3 | 98 | 11 | 104 | -8
CCN(CC)CCCN(C(=O)c1cccs1)c1nc(-c2ccc(OC)cc2)cs1 | 0 | 0.89 | 102 | 5 | 105 | -6
Nc1ccc2c(c1)sc1ccccc12 | 11 | 2.2 | 94 | 11 | 130* | -33
O=C(NCc1ccco1)c1ccc2ccccc2c1 | 15 | 1.4 | 90 | 86 | 134* | -37
COC(=O)c1ccc(CC(=O)c2ccc(O)cc2O)o1 | 8 | 0.81 | 95 | 3 | 80 | 21
O=C(Cc1csc(Nc2nc(=S)[nH]c3ccccc23)n1)N1CCN(c2cccc(C(F)(F)F)c2)CC1 | -38 | 1.5 | 135* | -3 | 92 | 7
COc1ccc(-n2c(C)cc(C(=O)CCl)c2C)cc1 | -4 | 3.9* | 105 | -44 | 84 | 16
SMILES | STAT3 blocker | NF-kB expr up | STAT3 act | APP 5'UTR act | STAT1 act | STAT1 inh
Cc1cccc(S(=O)(=O)Nc2ccc(-c3nc4ccc(C)cc4s3)cc2)c1 | 8 | 2.1 | 96 | 163* | 147* | -54
Cc1ccccc1N=CC1=C(O)c2ccccc2C1=O | 99* | 1.3 | 14 | 140* | 26 | 80*
O=C(NN1CCOCC1)c1ccc(Cl)s1 | 4 | 1.3 | 99 | 13 | 98 | 0
Cc1ccc(NC(=S)N(CCN2CCCCC2)Cc2ccco2)cc1Cl | 8 | 1.1 | 95 | 12 | 98 | 1
COc1ccc(C(=O)c2ccc(Cl)c([N+](=O)[O-])c2)cc1 | -1 | 3.6* | 103 | -95 | 96 | 4
COc1ccc(C2CC(c3ccc(Cl)cc3)=NN2C(=O)c2cccc([N+](=O)[O-])c2)cc1 (stereo not drawn) | 5 | 0.88 | 100 | 16 | 96 | 4
CCn1cnc2cc(NCc3nc4ccccc4n3Cc3ccccc3)ccc21 | -5 | 0.55 | 108 | 168* | 148* | -47
O=C(Nc1ccccc1)Nc1ccc2ocnc2c1 | 14 | 2.1 | 92 | 41 | 127 | -26
CC(C)c1ccc(S(=O)(=O)/N=C2/C=C(Sc3ncn[nH]3)C(=O)c3ccccc32)cc1 | -59 | 0.55 | 152* | -34 | 90 | 11
CCN(CC)CCN(C(=O)Cn1nnc(-c2ccc(C)o2)n1)C(C(=O)NC(C)(C)C)c1cccs1 (stereo not drawn) | 4 | 1.1 | 99 | -1 | 103 | -3
CCOC(=O)c1[nH]c2ccc(OC)cc2c1C | 24 | 1.9 | 81 | 31 | 142* | -46
COc1ccc2nc(SCC(=O)N3CCCCC3)c(C#N)cc2c1 | -7 | 1.5 | 108 | 15 | 131* | -35
COc1ccccc1Nc1ncc(-c2cccs2)s1 | -61 | 5.1* | 156* | 9 | 136* | -40
O=C(CNC(=O)c1cccc(Cl)c1)N/N=C/C=C/c1ccccc1 | 2 | 1.1 | 98 | 9 | 96 | 4
Cc1cc(/C=N/NC(N)=S)c(C)n1-c1ccc(Cl)c(Cl)c1 | 1 | 7.8* | 97 | -6 | 114 | -16
Cc1nc2c(sc3nc4c(cc32)COC(C)(C)C4)c(=O)n1CC(=O)NCc1ccco1 | -10 | 2.5 | 111 | 5 | 131* | -34
CC(C)CCN(C(=O)COc1ccc(C#N)cc1)c1c(N)n(Cc2ccccc2)c(=O)[nH]c1=O | 4 | · | 102 | 3 | 101 | -1
C=CCNc1nc(S(=O)Cc2ccc(C)cc2)nc2c1CCCC2 (stereo not drawn) | 11 | 1.6 | 92 | -4 | 94 | 6
O=[N+]([O-])c1ccccc1N/N=C1\CC2CC=CC12 (stereo not drawn) | -5 | 1.3 | 110 | 58 | 111 | -14
CC1Cc2ccccc2N1C(=S)NC(=O)c1ccco1 (stereo not drawn) | 3 | 0.99 | 101 | -1 | 101 | -4
CC(C)(C)NC(=S)NCCc1ccccc1 | -9 | 2 | 104 | 78 | 130* | -33
CCOc1ccc(N(C(=O)CNC(=O)c2cccs2)C(C(=O)NCC2CCCO2)c2ccc(OC)c(OC)c2)cc1 (stereo not drawn) | -3 | 1.4 | 109 | -15 | 98 | 2
Cc1cccc(NC(=O)CSc2nnc(-c3ccccc3C)o2)c1 | 27 | 4.7* | 80 | 151* | 105 | -6
Cc1ccc(-c2csc(NC(=O)CN3C(=O)CCC3=O)n2)cc1 | 18 | 1.2 | 86 | 4 | 102 | -2
CC(C)(C)NC(=O)Cn1c(=O)n(CC(=O)NC(C)(C)C)c2ccccc21 | 7 | 1.2 | 99 | -1 | 101 | -2
CCOc1ccc(NC(=O)Nc2ccc(Br)cn2)cc1 | 26 | 1.9 | 86 | 50 | 145* | -51
